Four molecules from ChEMBL document CHEMBL4414567, “α-Pyrone and Sterol Constituents of Penicillium aurantiacobrunneum, a Fungal Associate of the Lichen Niebla homalea” (J Nat Prod, 2019) can be followed below.

Holding throughout (type): functional, cell-based
One test relates to HeLa. As to the kind of experiment: Antiproliferative activity against human HeLa cells measured after 72 hrs by sulforhodamine B assay. The method, boiled down: (§1)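 SRB antiproliferation assay: cells seeded at 100,000 cells per mL in 96-well plates, incubated with compound 72 h at 37 °C in 95% air/5% CO2; sulforhodamine B staining read-out; three independent experiments, each in triplicate.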
A general note: The SRB assay estimates cell density from bound dye.

The next test has as its system HT-29. As to the kind of experiment: Antiproliferative activity against human HT-29 cells measured after 72 hrs by sulforhodamine B assay. The conditions noted are these: HT-29, 72 h. The method, boiled down: as §1
Another test has as its system MCF7. Nature of the test: Antiproliferative activity against human MCF7 cells measured after 72 hrs by sulforhodamine B assay. As to conditions: MCF7, 72 h. The method, boiled down: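 SRB assay. MCF-7 cells grown in RPMI-1640 with L-glutamine, 10% FBS and 1% antibiotic-antimycotic, at 37 °C in 95% air/5% CO2, and subcultured at 80–90% confluence. Seeded at 6000 cells per mL in 96-well plates, exposed for 72 h at 37 °C, then read by sulforhodamine B staining. Three independent experiments, each in triplicate.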

In a further test the test system is DU-145. Nature of the test: Antiproliferative activity against human DU145 cells measured after 72 hrs by sulforhodamine B assay. As to conditions: DU-145, 72 h. An outline of the steps: as §1
A further test has as its system A2780. Nature of the test: Antiproliferative activity against human A2780 cells measured after 72 hrs by sulforhodamine B assay. As to conditions: A2780, 72 h. The method, boiled down:
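A2780 cells grown in RPMI-1640 with L-glutamine, 10% FBS and 1% antibiotic-antimycotic, 37 °C, 5% CO2, subcultured at 80–90% confluence; seeded at 25000 cells per mL in 96-well plates; compound exposure 72 h at 37 °C; sulforhodamine B read-out; three independent experiments, each in triplicate.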

Some results are limits rather than exact numbers.

Turning to `C=C(CC[C@]1(C)O[C@@H]2O[C@@]34[C@H](O)C[C@H]5C[C@@H](O)CC[C@]5(C)[C@H]3CC[C@]23[C@H]4[C@H](O)C[C@@H]31)C(C)C`, the IC50 in the test with HeLa is above 10 µM; in the test on HT-29 it was 9.8 µM; in the test with MCF7, above 10 µM; with DU-145, above 10 µM; in the test on A2780, above 10 µM.
As to `COc1cc(=O)oc(/C=C/C=C/C=C/C(C)=C/[C@]2(C)O[C@H](C)[C@](C)(O)[C@@H]2O)c1C`, the IC50 in the test with HeLa is above 10 µM; in the test on HT-29, above 10 µM; with MCF7, 4.2 to 6 µM; in the test on DU-145, above 10 µM; with A2780 it was 5.7 to 8.2 µM.
For the molecule `CC(=O)O[C@H]1C(=O)[C@@]2(C)[C@H]([C@H](OC(=O)c3ccccc3)[C@]3(O)C[C@H](OC(=O)[C@H](O)[C@@H](NC(=O)c4ccccc4)c4ccccc4)C(C)=C1C3(C)C)[C@]1(OC(C)=O)CO[C@@H]1C[C@@H]2O` [PACLITAXEL], the IC50 was 0.001 µM in the test with DU-145 and 0.018 µM in the test on A2780.
Turning to `C=C(CC[C@@]1(C)O[C@H]2O[C@H]3C[C@H]1[C@]21CC[C@@H]2[C@@]4(C)CC[C@H](O)C[C@@H]4C[C@H](O)[C@@]2(O)[C@H]31)C(C)C`, the concentration for half-maximal inhibition (IC50) in the test on HeLa, in the test on HT-29, in the test on MCF7, in the test on DU-145 and in the test with A2780 was above 10 µM throughout.

By IC50 is commonly meant the concentration at which inhibition is half-maximal.
